In series [1] the target is T1, Glucocorticoid receptor (Rattus norvegicus) (UniProt P06536).
T1 sequence (whole entry): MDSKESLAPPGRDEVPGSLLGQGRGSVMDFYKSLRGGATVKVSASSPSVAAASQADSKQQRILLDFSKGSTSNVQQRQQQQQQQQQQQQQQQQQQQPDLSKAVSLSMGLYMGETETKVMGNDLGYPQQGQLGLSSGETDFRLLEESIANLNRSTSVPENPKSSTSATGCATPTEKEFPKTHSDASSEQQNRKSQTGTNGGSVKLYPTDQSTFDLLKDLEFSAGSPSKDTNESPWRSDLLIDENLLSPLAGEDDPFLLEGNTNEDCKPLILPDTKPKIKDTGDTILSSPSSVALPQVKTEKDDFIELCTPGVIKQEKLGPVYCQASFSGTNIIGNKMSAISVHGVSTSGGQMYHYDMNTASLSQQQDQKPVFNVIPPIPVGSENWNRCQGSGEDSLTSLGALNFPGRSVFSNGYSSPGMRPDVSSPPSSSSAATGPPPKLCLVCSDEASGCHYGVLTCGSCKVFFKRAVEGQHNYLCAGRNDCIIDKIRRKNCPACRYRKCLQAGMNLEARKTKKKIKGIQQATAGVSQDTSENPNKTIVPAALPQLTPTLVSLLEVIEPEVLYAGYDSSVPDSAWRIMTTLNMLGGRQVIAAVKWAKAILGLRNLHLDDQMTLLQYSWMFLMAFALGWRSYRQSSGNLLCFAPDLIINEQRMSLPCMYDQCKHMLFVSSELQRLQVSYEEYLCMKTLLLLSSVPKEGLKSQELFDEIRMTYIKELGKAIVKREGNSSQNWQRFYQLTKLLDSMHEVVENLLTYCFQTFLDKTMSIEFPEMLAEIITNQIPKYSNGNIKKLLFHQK
In words: Partial agonist activity at rat glucocorticoid receptor in primary hepatocytes assessed as induction of tyrosine amino transferase activity at 10 uM measured after 20 hrs. The series is classed as cell-based.

The target in series [2] is Cytochrome P450 3A5 (Homo sapiens, UniProt P20815). In words: Time-dependent inhibition of CYP3A5 (unknown origin). In kind it is ADME.
Sequence of Cytochrome P450 3A5 (P20815 whole entry): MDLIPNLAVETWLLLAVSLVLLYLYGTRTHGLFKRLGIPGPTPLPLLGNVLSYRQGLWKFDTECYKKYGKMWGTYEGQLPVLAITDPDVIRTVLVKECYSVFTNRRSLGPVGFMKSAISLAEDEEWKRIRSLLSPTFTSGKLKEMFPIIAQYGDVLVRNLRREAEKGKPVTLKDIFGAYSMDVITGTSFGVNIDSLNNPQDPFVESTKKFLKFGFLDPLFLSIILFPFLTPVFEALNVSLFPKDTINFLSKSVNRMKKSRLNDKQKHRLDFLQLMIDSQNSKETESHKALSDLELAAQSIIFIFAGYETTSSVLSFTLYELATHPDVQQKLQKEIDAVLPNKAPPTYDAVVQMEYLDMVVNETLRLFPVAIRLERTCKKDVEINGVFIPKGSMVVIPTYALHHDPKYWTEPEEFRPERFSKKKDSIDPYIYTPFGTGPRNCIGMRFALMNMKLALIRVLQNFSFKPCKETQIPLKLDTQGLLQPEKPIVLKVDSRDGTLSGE
Series [3] concerns the target T2, Glucocorticoid receptor (Canis lupus familiaris) (UniProt A0A8C0QLS2).
T2 sequence (whole entry): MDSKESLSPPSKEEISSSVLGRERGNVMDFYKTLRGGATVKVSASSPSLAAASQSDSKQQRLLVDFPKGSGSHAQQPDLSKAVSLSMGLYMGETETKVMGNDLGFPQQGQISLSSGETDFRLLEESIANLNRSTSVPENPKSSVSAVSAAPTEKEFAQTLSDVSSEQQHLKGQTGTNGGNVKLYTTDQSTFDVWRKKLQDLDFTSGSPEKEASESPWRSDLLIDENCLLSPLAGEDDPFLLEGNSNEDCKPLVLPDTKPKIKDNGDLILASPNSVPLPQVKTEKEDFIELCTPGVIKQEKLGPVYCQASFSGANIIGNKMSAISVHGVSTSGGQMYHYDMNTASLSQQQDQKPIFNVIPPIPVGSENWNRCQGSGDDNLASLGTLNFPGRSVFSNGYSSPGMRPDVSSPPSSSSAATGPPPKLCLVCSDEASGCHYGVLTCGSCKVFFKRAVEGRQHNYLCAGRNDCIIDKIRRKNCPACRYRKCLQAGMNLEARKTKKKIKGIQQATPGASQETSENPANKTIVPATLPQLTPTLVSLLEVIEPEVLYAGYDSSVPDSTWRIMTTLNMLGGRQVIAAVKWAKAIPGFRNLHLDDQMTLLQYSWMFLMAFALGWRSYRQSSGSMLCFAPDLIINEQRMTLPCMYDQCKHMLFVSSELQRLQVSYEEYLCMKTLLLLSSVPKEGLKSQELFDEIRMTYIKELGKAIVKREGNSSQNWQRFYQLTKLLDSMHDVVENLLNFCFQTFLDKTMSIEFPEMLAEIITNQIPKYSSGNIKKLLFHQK
In words: (§1) Agonist activity at dog glucocorticoid receptor in primary hepatocytes assessed as induction of tyrosine amino transferase activity measured after 20 hrs. The series is classed as cell-based.

The target in series [4] is T3, Glucocorticoid receptor (Canis lupus familiaris, UniProt A0A8C0QLS2).
T3 sequence (A0A8C0QLS2 whole entry): T2 sequence (whole entry)
Described as §1. In kind it is cell-based.

The test system of series [5] is Rattus norvegicus. Put plainly: In vivo antagonist activity at glucocorticoid receptor in Sprague-Dawley rat cortisone model of exogenous Cushing's syndrome assessed as inhibition of plasma insulin levels at 7.5 mg/kg, po bid via gavage for 6 days pretreated for 12 hrs followed by cortisone 21-acetate treatment measured 24 hrs after last cortisone 21-acetate treatment. The series is classed as functional, organism-based. An outline of the steps: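 Male Sprague Dawley rats (200-250 g) got vehicle daily for a 3-day baseline, then groups of eight were dosed. Test agent was suspended in DMSO:Tween 80:0.5% HPMC (10:0.1:89.9) and given by oral gavage twice daily for 6 days. Cortisone 21-acetate was given at 30 mg/kg s.c. once daily in 1% methylcellulose. Tail-vein blood was taken 24 h after the last cortisone dose (12 h after the last test dose). Glucose was read with a clinical reagent and insulin by rat ELISA.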

In series [6] the target is T2, Glucocorticoid receptor (Canis lupus familiaris). Put plainly: (§2) Antagonist activity at dog glucocorticoid receptor in primary hepatocytes assessed as dexamethasone-induced tyrosine amino transferase activity preincubated for 30 mins followed by dexamethasone addition measured after 20 hrs. In kind it is cell-based.
In series [7] the target is T3, Glucocorticoid receptor. Described as §2. The series is classed as cell-based.
Series [8] can be described thus: AUC in monkey plasma at 20 mg/kg, po measured up to 24 hrs by LC/MS analysis. The series is classed as ADME, organism-based, Macaca mulatta. Details: dose 20 mg/kg, time < 24 hr, route oral. Conditions: rhesus monkey. The gist of the method:
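Monkey i.v./p.o. study: oral 20mg/kg in 10% DMSO, 0.1% Tween 80, 0.5% hydroxypropylmethylcellulose in water; i.v. dose 1mg/kg.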

Series [9] is described as follows: Cmax in Sprague-Dawley CD-1 rat plasma at 5 mg/kg, po administered through gavage measured up to 24 hrs by LC/MS analysis. The series is classed as ADME, organism-based. Further details: dose 5 mg/kg, route oral. An outline of the steps: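 Jugular-catheterized male Sprague Dawley CD-1 rats (220-250g). Oral arm: five rats, 5mg/kg gavage, 1mg/mL in DMSO:0.5% methylcellulose 10:90, 5mL/kg, sampled pre-dose and 0.25-24 h. i.v. arm: three rats, 1mg/kg, 0.5mg/mL in DMSO:PEG400:propylene glycol 10:45:45, sampled pre-dose and 0.08-24 h. Plasma by LC/MS.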

We go through 1 compound from ChEMBL document CHEMBL4049426, “Identification of the Clinical Candidate (R)-(1-(4-Fluorophenyl)-6-((1-methyl-1H-pyrazol-4-yl)sulfonyl)-4,4a,5,6,7,8-hexahydro-1H-pyrazolo[3,4-g]isoquinolin-4a-yl)(4-(trifluoromethyl)pyridin-2-yl)methanone (CORT125134): A Selective Glucocorticoid Receptor (GR) Antagonist” (J Med Chem, 2017).

Active and inactive are the calls of the source. The calls are words filed in the database; no cut-off is given here. Some results are limits rather than exact numbers.

Consider `Cn1cc(S(=O)(=O)N2CCC3=Cc4c(cnn4-c4ccc(F)cc4)C[C@]3(C(=O)c3cc(C(F)(F)F)ccn3)C2)cn1` [RELACORILANT], for which the outcome in series [1] was Active. For the same compound, the TDI entry in [2] is listed as “Not Active”. In addition, the maximum response (Emax) in [3] was found to be 80%. Moreover, in [4], the concentration giving a half-maximal response (EC50) is greater than 10 µM. The inhibition result in series [5] is “Active”. Moreover, the Imax in series [6] turned out to be 31%. Moreover, the inhibition constant (Ki) in [7] was greater than 10 µM. In [8], this compound registered an area under the curve (AUC) at 24 h of 11700 ng·h/mL. Further, the peak level in series [9] (Cmax) was 297 ng/mL.
